Measured values from ChEMBL document CHEMBL4177603 (Bioorg Med Chem Lett, 2017).

Assays:
[1] = Solubility of the compound in aqueous buffer at pH 7.1; assay type: physicochemical
Adenosine receptor A1 = Adenosine receptor A1 (Homo sapiens, UniProt P30542); assay: Agonist activity at recombinant human adenosine A1 receptor expressed in mouse BA/F3 cells assessed as increase in calcium flux by spectrophotometric method; assay type: functional, cell-based
[2] = Drug recovery in bile duct-cannulated rat bile at 0.3 mg/kg, iv via infusion for 1 hr; assay type: ADME, organism-based; details: read-out: Drug recovery
[3] = biological target: T1, Muscarinic acetylcholine receptor M1 (Homo sapiens) (UniProt P11229); assay: Antagonist activity at human M1 receptor expressed in CHOK1 cells assessed as inhibition of acetylcholine-induced calcium flux at 10 uM by fluorimetric method relative to control; assay type: functional, cell-based
T1 sequence (whole entry): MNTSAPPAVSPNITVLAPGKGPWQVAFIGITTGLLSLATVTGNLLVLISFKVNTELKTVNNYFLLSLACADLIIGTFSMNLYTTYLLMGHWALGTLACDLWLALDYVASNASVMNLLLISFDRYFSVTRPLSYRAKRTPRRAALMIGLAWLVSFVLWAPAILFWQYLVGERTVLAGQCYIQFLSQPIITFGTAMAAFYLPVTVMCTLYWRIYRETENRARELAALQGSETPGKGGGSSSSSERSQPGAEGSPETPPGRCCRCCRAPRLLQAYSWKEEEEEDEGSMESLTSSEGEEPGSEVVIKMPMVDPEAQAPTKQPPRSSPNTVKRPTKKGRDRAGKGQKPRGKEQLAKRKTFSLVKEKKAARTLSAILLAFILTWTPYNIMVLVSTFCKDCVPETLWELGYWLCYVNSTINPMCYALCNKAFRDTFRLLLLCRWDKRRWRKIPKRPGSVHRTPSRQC

[4] = Half-life in iv dosed mouse; assay type: ADME, organism-based; details: in vivo
[5] = biological target: D(1A) dopamine receptor (Homo sapiens) (UniProt P21728); assay: Displacement of [3H]SCH 23390 from recombinant human D1 receptor at 10 uM after 60 mins by scintillation counting method
[6] = Biliary clearance in rat at 0.3 mg/kg, iv via infusion for 1 hr; assay type: ADME, organism-based, Bile; details: in vivo
[7] = Clearance in rat blood at 0.3 mg/kg, iv via infusion for 1 hr; assay type: ADME, organism-based; details: whole blood
In short: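 Blood clearance was calculated from the measured plasma clearance and the measured blood:plasma ratio.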

[8] = biological target: Sodium channel protein type 5 subunit alpha (Homo sapiens, UniProt Q14524); assay: Inhibition of human Nav1.5 by Q-patch clamp electrophysiology method
[9] = biological target: Glutamate NMDA receptor (Rattus norvegicus) (UniProt P35439+Q00959+Q00960+Q00961+Q62645+Q8VHN2+Q9R1M7); assay: Displacement of [3H]CGP 39653 from rat brain NMDA receptor at 10 uM after 60 mins by scintillation counting method
[10] = biological target: Cannabinoid receptor 1 (Homo sapiens) (UniProt P21554); assay: Displacement of [3H]CP 55940 from recombinant human CB1 receptor at 10 uM after 120 mins by scintillation counting method
[11] = Clearance in rat plasma at 0.3 mg/kg, iv via infusion for 1 hr; assay type: ADME, organism-based
[12] = Intrinsic clearance in dog hepatocytes assessed per million cells; assay type: ADME, cell-based, Canis lupus familiaris, Hepatocyte; details: read-out: CLH
[13] = biological target: Sodium channel protein type 2 subunit alpha (Homo sapiens, UniProt Q99250); assay: Inhibition of human Nav1.2 expressed in HEK cells by patch clamp electrophysiology method; assay type: cell-based
[14] = biological target: Voltage-gated inwardly rectifying potassium channel KCNH2 (Homo sapiens, UniProt Q12809); assay: Inhibition of human ERG by PatchXpress electrophysiology method
[15] = biological target: High affinity choline transporter 1 (Homo sapiens, UniProt Q9GZV3); assay: Displacement of [3H]hemicholinium-3 from recombinant human choline transporter after 60 mins by scintillation counting method
[16] = Protein binding in non-human primate plasma assessed as fraction unbound at 2 uM; assay type: ADME, cell-free, Macaca mulatta; details: rhesus monkey
[17] = Solubility of the compound in aqueous buffer at pH 3.2; assay type: physicochemical
[18] = biological target: T2, 5-hydroxytryptamine receptor 1B (Homo sapiens, UniProt P28222); assay: Agonist activity at human 5-HT1B receptor expressed in HeLa cells assessed as increase in cAMP accumulation at 10 uM measured after 20 mins by HTRF method relative to control; assay type: functional, cell-based
[19] = biological target: Sodium-dependent noradrenaline transporter (Homo sapiens, UniProt P23975); assay: Displacement of [3H]nisoxetine from recombinant human norepinephrine transporter after 120 min by scintillation counting method
[20] = biological target: 3',5'-cyclic-AMP phosphodiesterase 4D (Homo sapiens) (UniProt Q08499); assay: Inhibition of recombinant human PDE4D2 at 10 uM using [3H]cAMP as substrate measured after 20 mins by scintillation counting method relative to control
[21] = Solubility of the compound in aqueous buffer at pH 4.2; assay type: physicochemical
[22] = Permeability in RRCK cells; assay type: ADME, cell-based, Canis lupus familiaris, MDCKII-LE; details: dog, MDCK; read-out: permeability
[23] = biological target: D(2) dopamine receptor (Homo sapiens) (UniProt P14416); assay: Antagonist activity at recombinant human D2S receptor expressed in HEK293 cells assessed as inhibition of dopamine-induced cell impedance at 10 uM by cellular dielectric spectroscopic method relative to control; assay type: cell-based
[24] = Inhibition of sodium channel site2 (unknown origin) by radioligand binding assay relative to control; design: species or system Homo sapiens
[25] = biological target: T1, Muscarinic acetylcholine receptor M1 (Homo sapiens); assay: Agonist activity at human M1 receptor expressed in CHOK1 cells assessed as increase in calcium flux at 10 uM by fluorimetric method relative to control; assay type: functional, cell-based
[26] = biological target: Histamine H2 receptor (Homo sapiens) (UniProt P25021); assay: Agonist activity at recombinant human H2 receptor expressed in CHOK1 cells assessed as increase in cAMP accumulation at 10 uM measured after 30 mins by HTRF assay relative to control; assay type: functional, cell-based
[27] = biological target: Tyrosine-protein kinase Lck (Homo sapiens) (UniProt P06239); assay: Inhibition of recombinant human LCK at 10 uM using Ulight-Poly GAT[EAY(1:1:1)]n as substrate after 10 mins by LANCE assay
[28] = biological target: Sodium channel protein type 4 subunit alpha (Homo sapiens, UniProt P35499); assay: Inhibition of human Nav1.4 expressed in HEK cells by patch clamp electrophysiology method; assay type: cell-based
[29] = biological target: T2, 5-hydroxytryptamine receptor 1B; assay: Agonist activity at human 5-HT1B receptor expressed in HeLa cells assessed as increase in cAMP accumulation measured after 20 mins by HTRF method; assay type: functional, cell-based
Rattus norvegicus = species on record: Rattus norvegicus; assay: Displacement of [3H]D888 from L-type calcium channel verapamil binding site in rat brain at 10 uM measured after 120 mins by scintillation counting method
[30] = Protein binding in mouse plasma assessed as fraction unbound; assay type: ADME, cell-free
[31] = Terminal half-life in dog at 0.3 mg/kg, iv via infusion for 0.5 hrs; assay type: ADME, organism-based, Canis lupus familiaris; details: in vivo, read-out: beta t1/2 (converted)
In short: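 Dog IV pharmacokinetics, with half-life reported as two values: α (initial phase) and β (terminal phase) of the disposition profile.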

[32] = Solubility of the compound in aqueous buffer at pH 5.5; assay type: physicochemical

Sequence of High affinity choline transporter 1 (Q9GZV3 whole entry): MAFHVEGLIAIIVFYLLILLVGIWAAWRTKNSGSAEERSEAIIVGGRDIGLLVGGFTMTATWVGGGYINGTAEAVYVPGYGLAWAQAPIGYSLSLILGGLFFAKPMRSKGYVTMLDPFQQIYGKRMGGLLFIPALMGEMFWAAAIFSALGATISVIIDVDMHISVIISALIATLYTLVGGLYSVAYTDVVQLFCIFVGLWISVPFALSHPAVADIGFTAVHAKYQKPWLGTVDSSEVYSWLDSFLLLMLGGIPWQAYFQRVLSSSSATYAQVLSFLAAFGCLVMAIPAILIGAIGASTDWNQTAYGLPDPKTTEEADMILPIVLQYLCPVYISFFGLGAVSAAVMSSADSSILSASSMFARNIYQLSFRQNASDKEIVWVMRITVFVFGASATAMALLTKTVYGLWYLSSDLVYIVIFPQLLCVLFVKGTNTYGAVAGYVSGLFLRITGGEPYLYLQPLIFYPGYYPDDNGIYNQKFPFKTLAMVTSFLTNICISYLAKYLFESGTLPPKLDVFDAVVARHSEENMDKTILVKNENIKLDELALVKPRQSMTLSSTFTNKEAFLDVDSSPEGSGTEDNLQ
Sequence of Sodium-dependent noradrenaline transporter (P23975 whole entry): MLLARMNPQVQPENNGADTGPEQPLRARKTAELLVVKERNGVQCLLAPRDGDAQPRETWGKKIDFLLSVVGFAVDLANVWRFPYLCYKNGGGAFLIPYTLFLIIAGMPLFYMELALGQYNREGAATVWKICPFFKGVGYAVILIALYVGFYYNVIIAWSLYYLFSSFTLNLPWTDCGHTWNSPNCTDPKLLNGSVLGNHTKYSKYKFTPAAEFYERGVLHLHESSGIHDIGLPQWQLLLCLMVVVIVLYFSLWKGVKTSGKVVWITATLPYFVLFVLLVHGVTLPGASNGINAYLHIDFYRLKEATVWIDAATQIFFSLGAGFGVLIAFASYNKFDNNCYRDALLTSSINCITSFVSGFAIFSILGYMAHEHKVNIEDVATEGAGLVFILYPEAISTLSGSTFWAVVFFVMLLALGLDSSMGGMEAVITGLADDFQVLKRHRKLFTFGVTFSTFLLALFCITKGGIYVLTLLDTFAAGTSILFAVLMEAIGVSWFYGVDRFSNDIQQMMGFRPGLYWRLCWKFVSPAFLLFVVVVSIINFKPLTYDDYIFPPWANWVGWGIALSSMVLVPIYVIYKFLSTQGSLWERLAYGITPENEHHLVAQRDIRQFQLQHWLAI
T2 sequence (P28222 whole entry): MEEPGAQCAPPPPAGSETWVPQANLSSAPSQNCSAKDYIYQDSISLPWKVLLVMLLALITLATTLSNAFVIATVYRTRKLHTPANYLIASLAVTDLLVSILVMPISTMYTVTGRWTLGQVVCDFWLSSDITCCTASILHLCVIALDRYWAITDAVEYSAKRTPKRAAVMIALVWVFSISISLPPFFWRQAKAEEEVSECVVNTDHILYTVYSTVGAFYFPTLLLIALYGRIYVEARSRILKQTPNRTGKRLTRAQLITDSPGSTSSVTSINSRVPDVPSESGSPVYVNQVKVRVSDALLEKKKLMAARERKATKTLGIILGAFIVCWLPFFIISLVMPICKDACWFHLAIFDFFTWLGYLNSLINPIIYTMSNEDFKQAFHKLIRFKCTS
Sequence of 3',5'-cyclic-AMP phosphodiesterase 4D (Homo sapiens) (Q08499 whole entry): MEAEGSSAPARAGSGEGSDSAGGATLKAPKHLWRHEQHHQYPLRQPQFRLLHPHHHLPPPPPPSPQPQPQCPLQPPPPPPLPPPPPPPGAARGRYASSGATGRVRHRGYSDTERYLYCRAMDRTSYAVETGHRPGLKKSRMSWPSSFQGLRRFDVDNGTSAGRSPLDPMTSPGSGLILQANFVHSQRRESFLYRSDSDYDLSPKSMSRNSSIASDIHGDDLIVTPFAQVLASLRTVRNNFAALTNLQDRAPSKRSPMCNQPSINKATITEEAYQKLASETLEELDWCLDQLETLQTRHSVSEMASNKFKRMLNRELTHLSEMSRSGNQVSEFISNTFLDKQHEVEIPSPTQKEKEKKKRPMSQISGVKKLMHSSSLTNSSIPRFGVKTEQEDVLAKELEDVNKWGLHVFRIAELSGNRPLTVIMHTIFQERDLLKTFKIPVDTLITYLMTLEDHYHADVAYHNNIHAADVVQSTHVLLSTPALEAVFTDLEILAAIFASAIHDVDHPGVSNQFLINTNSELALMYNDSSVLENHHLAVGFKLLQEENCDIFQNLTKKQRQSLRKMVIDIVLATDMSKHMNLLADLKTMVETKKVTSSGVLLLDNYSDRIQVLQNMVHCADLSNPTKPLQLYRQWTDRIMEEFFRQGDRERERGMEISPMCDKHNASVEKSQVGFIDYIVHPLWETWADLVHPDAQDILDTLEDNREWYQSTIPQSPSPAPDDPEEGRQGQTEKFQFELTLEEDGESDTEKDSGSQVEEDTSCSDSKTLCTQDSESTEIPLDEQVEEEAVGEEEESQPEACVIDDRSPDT
Sequence of Voltage-gated inwardly rectifying potassium channel KCNH2 (Q12809 whole entry): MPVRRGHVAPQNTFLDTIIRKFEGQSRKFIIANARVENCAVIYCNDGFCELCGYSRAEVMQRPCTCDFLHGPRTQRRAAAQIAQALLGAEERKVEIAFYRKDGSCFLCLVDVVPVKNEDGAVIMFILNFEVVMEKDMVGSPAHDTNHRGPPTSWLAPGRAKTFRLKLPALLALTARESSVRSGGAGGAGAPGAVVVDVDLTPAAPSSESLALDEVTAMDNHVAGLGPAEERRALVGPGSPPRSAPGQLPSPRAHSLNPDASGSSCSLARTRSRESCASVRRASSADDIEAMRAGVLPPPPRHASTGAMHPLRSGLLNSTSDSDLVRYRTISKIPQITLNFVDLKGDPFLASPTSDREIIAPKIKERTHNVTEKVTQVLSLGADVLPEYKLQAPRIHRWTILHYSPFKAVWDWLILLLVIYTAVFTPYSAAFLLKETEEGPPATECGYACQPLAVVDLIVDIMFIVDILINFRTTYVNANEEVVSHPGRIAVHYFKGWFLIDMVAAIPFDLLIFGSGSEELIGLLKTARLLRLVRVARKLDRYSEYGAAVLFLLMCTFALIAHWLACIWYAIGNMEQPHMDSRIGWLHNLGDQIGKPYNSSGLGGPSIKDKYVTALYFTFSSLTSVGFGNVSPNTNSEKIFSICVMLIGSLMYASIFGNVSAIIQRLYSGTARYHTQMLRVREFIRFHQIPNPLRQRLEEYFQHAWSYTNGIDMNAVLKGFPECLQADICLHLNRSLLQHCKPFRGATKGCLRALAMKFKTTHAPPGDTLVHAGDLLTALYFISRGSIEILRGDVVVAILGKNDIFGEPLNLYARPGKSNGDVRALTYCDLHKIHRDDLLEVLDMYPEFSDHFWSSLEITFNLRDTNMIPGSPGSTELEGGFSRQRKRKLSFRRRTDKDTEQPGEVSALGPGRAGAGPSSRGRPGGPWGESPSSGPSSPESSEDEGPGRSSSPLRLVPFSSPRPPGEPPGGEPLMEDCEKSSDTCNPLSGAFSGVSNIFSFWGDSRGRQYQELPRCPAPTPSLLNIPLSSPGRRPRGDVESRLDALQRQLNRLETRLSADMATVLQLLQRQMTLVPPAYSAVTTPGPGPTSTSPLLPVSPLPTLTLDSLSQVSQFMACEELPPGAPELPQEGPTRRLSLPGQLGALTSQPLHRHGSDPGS
Sequence of Adenosine receptor A1 (P30542 whole entry, the tested form may be a part): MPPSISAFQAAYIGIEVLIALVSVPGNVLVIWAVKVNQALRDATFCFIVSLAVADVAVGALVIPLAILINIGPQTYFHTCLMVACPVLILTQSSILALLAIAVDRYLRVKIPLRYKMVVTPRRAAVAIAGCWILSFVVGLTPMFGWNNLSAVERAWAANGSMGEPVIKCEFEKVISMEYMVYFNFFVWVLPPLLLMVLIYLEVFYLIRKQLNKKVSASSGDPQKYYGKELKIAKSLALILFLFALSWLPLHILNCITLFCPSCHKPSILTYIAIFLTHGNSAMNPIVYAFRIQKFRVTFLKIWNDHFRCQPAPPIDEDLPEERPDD
Sequence of D(1A) dopamine receptor (Homo sapiens) (P21728 whole entry, the tested form may be a part): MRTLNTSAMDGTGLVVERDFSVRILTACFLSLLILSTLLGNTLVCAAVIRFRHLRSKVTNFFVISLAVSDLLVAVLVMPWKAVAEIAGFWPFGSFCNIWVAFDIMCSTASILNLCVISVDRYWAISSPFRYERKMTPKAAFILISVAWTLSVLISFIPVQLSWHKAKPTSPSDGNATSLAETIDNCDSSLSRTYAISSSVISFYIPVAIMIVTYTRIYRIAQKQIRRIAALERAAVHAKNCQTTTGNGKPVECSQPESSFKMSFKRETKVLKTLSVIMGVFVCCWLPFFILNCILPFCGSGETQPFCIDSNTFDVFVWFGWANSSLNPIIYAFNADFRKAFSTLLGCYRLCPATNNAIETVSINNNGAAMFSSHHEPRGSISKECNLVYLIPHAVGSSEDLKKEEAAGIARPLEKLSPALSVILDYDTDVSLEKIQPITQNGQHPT
Sequence of D(2) dopamine receptor (Homo sapiens) (P14416 whole entry): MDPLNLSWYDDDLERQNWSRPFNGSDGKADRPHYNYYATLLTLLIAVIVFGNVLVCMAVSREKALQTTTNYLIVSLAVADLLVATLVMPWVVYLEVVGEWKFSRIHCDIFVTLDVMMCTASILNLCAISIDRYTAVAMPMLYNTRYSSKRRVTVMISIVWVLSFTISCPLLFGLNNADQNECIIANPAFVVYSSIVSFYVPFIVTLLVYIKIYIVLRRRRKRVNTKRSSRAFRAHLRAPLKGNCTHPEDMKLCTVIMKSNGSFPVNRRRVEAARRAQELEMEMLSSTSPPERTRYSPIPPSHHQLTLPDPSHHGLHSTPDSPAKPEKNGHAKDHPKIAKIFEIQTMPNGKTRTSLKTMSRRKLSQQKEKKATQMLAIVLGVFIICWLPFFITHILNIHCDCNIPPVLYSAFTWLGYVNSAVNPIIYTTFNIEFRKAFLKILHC

Structure (SMILES): N#Cc1cc(S(=O)(=O)Nc2ncns2)ccc1Oc1ccc(-c2cccc(C(F)(F)F)c2)cc1-c1ccnc(CNCCC2CCNCC2)c1
- solubility [1]: > 2570 µg/mL
- EC50 (Adenosine receptor A1): 1430 nM
- dose excreted at 1 h [2]: 74%
- inhibition [3]: 7%
- half-life [4]: 39.6 min
- inhibition [5]: 60%
- CL [6]: 44 mL/min/kg
- clearance [7]: 178 mL/min/kg
- IC50 [8]: 12.8 µM
- inhibition [9]: 21%
- inhibition [10]: 21%
- clearance [11]: 83.1 mL/min/kg
- hepatocyte CLint [12]: < 6 µL/min/1e6 cells
- IC50 [13]: 2.52 to 3 nM
- IC50 [14]: > 25.2 µM
- IC50 [15]: 120 nM
- Ki [15]: 68 nM
- fraction unbound at 2 µM [16]: 0.001
- solubility [17]: > 906 µg/mL
- Activity [18]: 141%
- IC50 [19]: 4.25 µM
- Ki [19]: 3.16 µM
- inhibition [20]: -8%
- solubility [21]: > 1170 µg/mL
- Papp [22]: 0.62 ×10⁻⁶ cm/s
- inhibition [23]: 31%
- IC50 [24]: 48 nM
- Ki [24]: 43 nM
- Activity [25]: 2%
- Activity [26]: -4%
- inhibition [27]: 43%
- IC50 [28]: 1450 nM
- EC50 [29]: > 10 µM
- inhibition (Rattus norvegicus): 35%
- fraction unbound [30]: 0.00281
- half-life [31]: 354 min
- solubility [32]: > 1840 µg/mL
